Screening results as filed in PubChem BioAssay.
ADAM10 inh: inhibitors of human ADAM10. actives 0.62% (n = 370,000). inhibition, % at 7 µM. AID 720582. O14672. recombinant ADAM10, EDANS/DABCYL FRET peptide cleavage, 3 h;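 active = inhibition above a per-campaign cutoff equal to the mean of compounds falling between control-based bounds plus 3 SD, cut at about 20% in these data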;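 also: 0% = DMSO wells while the 100% control is not disclosed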
KLK7 zymogen act: activators of human kallikrein-7 zymogen; P49862; activation, % at 7 µM; purified proKLK7, EDANS-DABCYL substrate fluorescence; 100% is mature enzyme control, 0% vehicle; actives 0.9% (n = 370,000);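 active = activation above the mean of all tested compounds plus 3 SD, computed per campaign excluding outliers beyond control limits, cut at about 13% in these data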
ADAM17 inh: ADAM17 inhibition, QFRET primary screen | P78536 | recombinant ADAM17, EDANS/DABCYL FRET peptide cleavage | inhibition, % at 6.95 µM | actives 0.83% (n = 370,000);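 active = inhibition above the mean of compounds lying between control limits plus 3 SD, set per campaign, cut at about 8.5% in these data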;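 also: 0% = DMSO-only wells as the low control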
NR2E3 ag-1: agonists of human NR2E3 nuclear receptor; Q9Y5X4; CHO-S Gal4-NCOR/VP16-NR2E3 two-hybrid, luciferase; inhibition of corepressor binding, % at 3.98 µM; actives 0.35% (n = 360,000);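 active = inhibition above the mean of all tested compounds plus 3 SD, cut at about 70% in these data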;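 also: 0% = DMSO with NR2E3 transfected cells and 100% = cells lacking NR2E3 construct; higher means lower luciferase signal from less NR2E3 corepressor binding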
JMJD2C inh: inhibitors of human GASC-1 (JMJD2C) demethylase; Q9H3R0; AID 2099; GST-JMJD2C(1-420) H3K9me3 demethylation, DELFIA europium; inhibition, % at 2.35 µM; actives 0.069% (n = 330,000);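 active = more than half of a compound's replicate wells show inhibition beyond 50%, single wells judged on their own value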;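 also: signal counts dimethyl H3K9 product captured on neutravidin plate; 0% = median of DMSO wells and 100% = 0.3 times that DMSO median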
Target sequence (Q9H3R0 1-420 limits assumed): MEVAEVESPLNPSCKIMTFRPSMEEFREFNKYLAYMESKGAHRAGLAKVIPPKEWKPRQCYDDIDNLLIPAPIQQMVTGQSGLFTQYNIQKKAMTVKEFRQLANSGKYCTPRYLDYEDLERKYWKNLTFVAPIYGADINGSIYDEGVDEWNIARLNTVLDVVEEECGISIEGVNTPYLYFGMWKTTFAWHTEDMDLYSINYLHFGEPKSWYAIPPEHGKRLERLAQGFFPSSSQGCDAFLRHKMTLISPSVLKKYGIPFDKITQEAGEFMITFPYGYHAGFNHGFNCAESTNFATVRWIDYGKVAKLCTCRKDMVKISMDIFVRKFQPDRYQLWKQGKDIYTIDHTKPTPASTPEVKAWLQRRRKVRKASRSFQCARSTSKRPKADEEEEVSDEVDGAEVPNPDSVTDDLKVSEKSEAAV
NR2E3 ag-2: NR2E3 (human) agonism. Q9Y5X4. GST-NR2E3/biotin-RetCOR TR-FRET, 1536-well. inhibition of corepressor binding, % at 4.78 µM. actives 0.12% (n = 320,000);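 active = percent inhibition above the cutoff of mean plus 3 SD of all tested compounds, set per screening campaign, cut at about 20% in these data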;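 also: 0% = DMSO wells and 100% = biotin wells as full block of FRET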
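System: GST-NR2E3 and biotin-RetCOR proteins; probe or stimulus: 7 nM biotin-RetCOR; doses: compound at 4.8 µM, single dose; schedule: Compound–protein incubation for 5 h at 4 °C; detection: time-resolved FRET; read-out: percent inhibition; controls: biotin wells as high control, 0.6% DMSO wells as low control; format: 1536-well plates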
ADAM10 confirm: confirmation of inhibitors of human ADAM10. shares compounds with ADAM10 inh. ADAM10 QFRET peptide cleavage, EDANS fluorescence. inhibition, % at 6.95 µM. actives 1% (n = 2,100);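 active = inhibition above about 20% chosen separately for each screening run, limit read from the data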;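 also: 0% = DMSO wells and 100% = marimastat wells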
ADAM17 ctr: ADAM17 inhibition, counter-screen for ADAM10 exosite hits | ADAM17 QFRET peptide cleavage, EDANS fluorescence | inhibition, % at 6.95 µM | shares compounds with ADAM10 inh | AID 743214 | actives 0.5% (n = 2,100);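 active = mean triplicate inhibition above the solvent-only control wells' mean plus 3 SD, cut at about 12% in these data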;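 also: 0% = DMSO wells and 100% = marimastat wells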
ADAM10 ctr: counter-screen for ADAM17 exosite inhibitors: inhibitors of human ADAM10; shares compounds with ADAM17 inh; AID 743256; recombinant ADAM10, EDANS/DABCYL FRET peptide cleavage, 3 h; inhibition, % at 6.95 µM; actives 47% (n = 2,900);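 active = mean inhibition over the triplicate runs exceeds the activity threshold set in the earlier primary screen, cut at about 20% in these data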;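 also: 0% = DMSO wells and 100% = marimastat wells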
ADAM17 confirm: human ADAM17 inhibition, confirmation; recombinant ADAM17, EDANS/DABCYL QFRET peptide cleavage; actives 65% (n = 2,900); shares compounds with ADAM17 inh; inhibition, % at 6.95 µM;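 active = mean inhibition across replicates above the hit cutoff set in the primary screen, cut at about 8.5% in these data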;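 also: 0% = DMSO wells and 100% = marimastat wells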
Active calls of the source: *. Rows were chosen to be rich in hits. Some 2.5% of all compounds tested hit in one or more screens of this group.

How did O=C(CCNC(=O)Cn1ccc2ccccc2c1=O)NCCc1ccccc1Cl do in these assays?
ADAM10 inh: -1.7; KLK7 zymogen act: -0.1; ADAM17 inh: 1.9; NR2E3 ag-1: 13.6; JMJD2C inh: -2.7; NR2E3 ag-2: -0.3

What do the screens show for `O=C(c1ccc(F)cc1)c1cc2ccc(O)cc2oc1=O`?
ADAM10 inh: -7.5; KLK7 zymogen act: -0.9; ADAM17 inh: -4.9; NR2E3 ag-1: -42.7; JMJD2C inh: -33.8; NR2E3 ag-2: -0.9

What do the screens show for `Cc1ccc(S(=O)(=O)N2C[C@H]3N(C(=O)OC(C)C)N(C(=O)OC(C)C)C[C@H](OC(=O)NCc4ccccc4)[C@@]3(O)C2)cc1`?
ADAM10 inh: 1.1; KLK7 zymogen act: -0.1; ADAM17 inh: 7.1; NR2E3 ag-1: -29.2

How did CC(CCc1ccc(O)cc1)NC(c1ccccc1)c1ccc(Cl)cc1 (stereo not drawn) do in these assays?
ADAM10 inh: 27.9*; KLK7 zymogen act: -0.2; ADAM17 inh: 12.1*; NR2E3 ag-1: -0.7; JMJD2C inh: -16.1; NR2E3 ag-2: 0.8; ADAM10 confirm: 5.7; ADAM17 ctr: 1.9; ADAM10 ctr: 28.7*; ADAM17 confirm: 24.2*

What do the screens show for `COC(=O)C(Nc1ccccc1Cl)(c1cc(C)c(O)c(C)c1)C(F)(F)F` (stereo not drawn)?
ADAM10 inh: 29.8*; KLK7 zymogen act: 0.1; ADAM17 inh: 12.6*; NR2E3 ag-1: 4.3; JMJD2C inh: -33.6; NR2E3 ag-2: 2.9; ADAM10 confirm: 8.8; ADAM17 ctr: 3.6; ADAM10 ctr: 41.2*; ADAM17 confirm: 20.2*

Results for CCn1nc([N+](=O)[O-])c(C(C#N)c2nc3cc(C(F)(F)F)ccc3s2)c(Cl)c1=O (stereo not drawn) ?
ADAM10 inh: 27.6*; KLK7 zymogen act: -0.3; ADAM17 inh: 11.0*; NR2E3 ag-1: -12.9; JMJD2C inh: 10.9; NR2E3 ag-2: -2.6; ADAM10 confirm: 4.8; ADAM17 ctr: 2.9; ADAM10 ctr: 22.8*; ADAM17 confirm: 13.7*

How did Cc1cccn2c(=O)c(C(=O)NC3CCCCC3)c(O)nc12 do in these assays?
ADAM10 inh: -28.2; KLK7 zymogen act: -1.3; ADAM17 inh: -7.7; NR2E3 ag-1: 2.5; JMJD2C inh: -0.8; NR2E3 ag-2: -0.7

How did CCN(CC)c1ccc(NC(=O)COC(=O)CSc2ccc(Br)cc2C)cc1 do in these assays?
ADAM10 inh: 25.6*; KLK7 zymogen act: 0.1; ADAM17 inh: 19.6*; NR2E3 ag-1: 9.3; JMJD2C inh: 0.9; NR2E3 ag-2: -4.6; ADAM10 confirm: 12.7; ADAM17 ctr: 5.6; ADAM10 ctr: 41.1*; ADAM17 confirm: 22.8*

What do the screens show for `COc1cc(C(=O)Nc2ccc(S(=O)(=O)N3CCc4ccccc43)cc2)cc(OC)c1OC`?
ADAM10 inh: 26.5*; KLK7 zymogen act: 0.7; ADAM17 inh: 10.8*; NR2E3 ag-1: -7.1; JMJD2C inh: 9.2; NR2E3 ag-2: 2.3; ADAM10 confirm: 6.0; ADAM17 ctr: 2.3; ADAM10 ctr: 25.8*; ADAM17 confirm: 16.4*
